# In BindingDB's records for doi:10.1021/acs.jmedchem.5b01947 (Amgen, 2016):
# Positions of bridges follow the written chain, without caps; N, C: chain ends. Residues, ends and D or L forms follow the SMILES beside them.
# Columns and labels:
# [1] = target: T1, Sodium channel protein type 5 subunit alpha (Homo sapiens, UniProt Q14524); assay: Inhibition of human Nav1.5 expressed in HEK293 cells assessed as inward peak current by ion-works quattro patch clamp electrophysiology method
# Summary of the method: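 Stable HEK293 line expressing human NaV1.5, recorded by population patch clamp on the IonWorks Quattro.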
# [2] = target: Sodium channel protein type 9 subunit alpha (Homo sapiens, UniProt Q15858); assay: Inhibition of human Nav1.7 expressed in HEK293 cells by whole cell patch clamp electrophysiology method
# [3] = target: T1, Sodium channel protein type 5 subunit alpha; assay: Inhibition of human Nav1.5 expressed in HEK293 cells by whole cell patch clamp electrophysiology method
# Summary of the method: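 Stable HEK293 line expressing human NaV1.5. Peptides were used only at >95% purity with the correct m/z, and were quantified by chemiluminescent nitrogen detection against a caffeine standard curve.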
# T1 sequence (Q14524 whole entry): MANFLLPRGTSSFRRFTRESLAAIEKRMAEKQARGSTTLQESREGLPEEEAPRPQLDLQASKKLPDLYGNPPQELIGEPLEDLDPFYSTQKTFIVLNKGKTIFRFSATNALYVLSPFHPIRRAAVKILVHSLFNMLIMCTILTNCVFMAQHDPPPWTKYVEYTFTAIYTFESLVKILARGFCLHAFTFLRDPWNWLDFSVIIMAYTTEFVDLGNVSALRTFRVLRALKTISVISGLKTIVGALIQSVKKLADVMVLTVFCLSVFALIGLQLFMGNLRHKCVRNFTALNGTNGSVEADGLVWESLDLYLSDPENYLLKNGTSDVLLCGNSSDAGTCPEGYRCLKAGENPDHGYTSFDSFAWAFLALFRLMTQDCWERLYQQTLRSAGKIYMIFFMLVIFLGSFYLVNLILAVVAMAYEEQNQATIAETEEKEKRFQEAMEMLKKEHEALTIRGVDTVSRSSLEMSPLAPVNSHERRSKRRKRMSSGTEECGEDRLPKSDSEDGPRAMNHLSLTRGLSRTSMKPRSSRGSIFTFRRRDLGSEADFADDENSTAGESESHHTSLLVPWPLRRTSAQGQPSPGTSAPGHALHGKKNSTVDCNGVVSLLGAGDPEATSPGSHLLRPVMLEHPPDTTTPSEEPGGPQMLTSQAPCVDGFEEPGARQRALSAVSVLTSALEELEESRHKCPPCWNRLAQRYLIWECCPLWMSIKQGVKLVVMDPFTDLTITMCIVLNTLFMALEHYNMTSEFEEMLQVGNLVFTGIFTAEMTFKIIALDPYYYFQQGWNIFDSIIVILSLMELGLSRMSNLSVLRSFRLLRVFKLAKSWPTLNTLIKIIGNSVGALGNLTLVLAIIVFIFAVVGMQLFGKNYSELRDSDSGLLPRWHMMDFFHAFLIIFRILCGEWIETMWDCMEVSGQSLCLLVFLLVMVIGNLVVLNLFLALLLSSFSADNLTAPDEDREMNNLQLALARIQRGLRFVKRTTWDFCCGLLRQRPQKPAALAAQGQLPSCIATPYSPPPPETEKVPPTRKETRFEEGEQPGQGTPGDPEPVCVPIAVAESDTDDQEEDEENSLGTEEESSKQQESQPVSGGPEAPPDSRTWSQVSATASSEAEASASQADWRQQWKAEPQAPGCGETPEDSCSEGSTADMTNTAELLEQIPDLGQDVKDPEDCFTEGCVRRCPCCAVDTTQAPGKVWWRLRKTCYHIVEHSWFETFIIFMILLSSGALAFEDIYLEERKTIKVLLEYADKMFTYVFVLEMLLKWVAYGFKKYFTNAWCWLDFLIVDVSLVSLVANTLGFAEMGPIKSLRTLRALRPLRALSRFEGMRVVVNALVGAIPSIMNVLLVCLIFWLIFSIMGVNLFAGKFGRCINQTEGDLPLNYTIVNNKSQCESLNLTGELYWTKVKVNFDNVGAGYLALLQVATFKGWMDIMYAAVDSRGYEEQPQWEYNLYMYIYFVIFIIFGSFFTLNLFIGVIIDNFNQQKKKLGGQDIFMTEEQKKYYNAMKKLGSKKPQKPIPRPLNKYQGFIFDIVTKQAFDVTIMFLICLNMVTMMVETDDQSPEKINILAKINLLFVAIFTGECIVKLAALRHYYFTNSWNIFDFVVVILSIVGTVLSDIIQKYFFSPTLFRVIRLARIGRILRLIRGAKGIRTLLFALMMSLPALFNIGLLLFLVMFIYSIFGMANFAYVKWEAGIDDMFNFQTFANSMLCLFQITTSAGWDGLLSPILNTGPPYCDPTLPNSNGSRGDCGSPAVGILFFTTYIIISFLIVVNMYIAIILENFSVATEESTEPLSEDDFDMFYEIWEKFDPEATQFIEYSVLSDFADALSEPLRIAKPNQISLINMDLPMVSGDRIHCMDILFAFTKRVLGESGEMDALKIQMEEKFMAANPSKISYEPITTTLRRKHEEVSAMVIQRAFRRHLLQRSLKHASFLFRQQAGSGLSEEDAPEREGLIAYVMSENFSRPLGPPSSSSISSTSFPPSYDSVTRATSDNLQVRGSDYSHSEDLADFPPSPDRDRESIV
# Sodium channel protein type 9 subunit alpha, sequence (Q15858 whole entry): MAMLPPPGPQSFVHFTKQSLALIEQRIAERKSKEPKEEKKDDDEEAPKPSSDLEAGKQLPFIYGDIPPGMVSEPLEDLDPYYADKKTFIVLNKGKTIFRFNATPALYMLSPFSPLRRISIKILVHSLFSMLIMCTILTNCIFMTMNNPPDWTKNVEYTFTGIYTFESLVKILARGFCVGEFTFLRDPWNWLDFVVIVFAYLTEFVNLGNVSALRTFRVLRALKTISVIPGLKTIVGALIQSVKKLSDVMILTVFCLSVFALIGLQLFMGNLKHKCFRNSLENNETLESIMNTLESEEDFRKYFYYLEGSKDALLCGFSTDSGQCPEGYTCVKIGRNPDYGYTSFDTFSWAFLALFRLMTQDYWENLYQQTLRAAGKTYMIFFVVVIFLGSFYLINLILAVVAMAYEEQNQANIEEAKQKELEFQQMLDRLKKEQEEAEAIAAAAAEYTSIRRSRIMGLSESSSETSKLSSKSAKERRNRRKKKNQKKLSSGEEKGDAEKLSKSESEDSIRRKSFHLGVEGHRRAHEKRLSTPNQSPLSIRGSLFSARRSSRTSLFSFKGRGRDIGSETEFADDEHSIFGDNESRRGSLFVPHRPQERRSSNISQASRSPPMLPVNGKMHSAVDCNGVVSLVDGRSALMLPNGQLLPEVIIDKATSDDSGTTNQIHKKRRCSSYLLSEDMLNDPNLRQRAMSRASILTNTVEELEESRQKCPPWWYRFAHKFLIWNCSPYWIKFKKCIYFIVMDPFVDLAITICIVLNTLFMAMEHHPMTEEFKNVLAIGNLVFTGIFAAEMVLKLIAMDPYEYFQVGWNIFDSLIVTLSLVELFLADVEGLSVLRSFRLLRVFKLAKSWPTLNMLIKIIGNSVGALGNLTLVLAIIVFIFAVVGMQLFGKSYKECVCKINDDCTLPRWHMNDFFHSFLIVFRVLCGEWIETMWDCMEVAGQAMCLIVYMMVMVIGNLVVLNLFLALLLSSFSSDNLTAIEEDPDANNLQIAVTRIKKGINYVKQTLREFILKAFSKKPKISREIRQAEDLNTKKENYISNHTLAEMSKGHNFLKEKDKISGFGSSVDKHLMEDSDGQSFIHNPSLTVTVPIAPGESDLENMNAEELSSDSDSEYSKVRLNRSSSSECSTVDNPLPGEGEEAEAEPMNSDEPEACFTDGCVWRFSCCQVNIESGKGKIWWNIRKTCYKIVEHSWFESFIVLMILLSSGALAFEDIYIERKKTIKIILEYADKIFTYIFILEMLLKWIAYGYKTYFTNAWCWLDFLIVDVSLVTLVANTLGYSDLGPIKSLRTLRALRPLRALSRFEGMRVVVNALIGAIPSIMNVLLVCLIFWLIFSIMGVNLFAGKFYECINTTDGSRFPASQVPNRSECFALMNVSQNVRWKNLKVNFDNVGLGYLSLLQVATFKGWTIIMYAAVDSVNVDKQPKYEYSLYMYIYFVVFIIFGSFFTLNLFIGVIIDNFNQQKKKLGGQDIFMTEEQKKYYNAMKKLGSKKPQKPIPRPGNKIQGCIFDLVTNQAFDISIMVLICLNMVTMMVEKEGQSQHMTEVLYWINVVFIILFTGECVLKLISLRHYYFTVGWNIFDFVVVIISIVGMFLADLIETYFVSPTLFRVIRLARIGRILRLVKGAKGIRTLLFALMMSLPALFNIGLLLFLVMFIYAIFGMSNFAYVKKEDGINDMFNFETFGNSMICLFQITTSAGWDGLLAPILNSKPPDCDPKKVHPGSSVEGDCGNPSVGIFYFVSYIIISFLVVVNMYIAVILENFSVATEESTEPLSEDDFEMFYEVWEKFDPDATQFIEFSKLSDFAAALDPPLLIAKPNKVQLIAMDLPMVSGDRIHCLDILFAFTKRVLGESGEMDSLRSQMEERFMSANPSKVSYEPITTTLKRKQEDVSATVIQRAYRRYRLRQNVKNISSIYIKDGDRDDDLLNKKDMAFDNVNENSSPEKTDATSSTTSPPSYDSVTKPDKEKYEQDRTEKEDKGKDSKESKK
SMILES,IC50 [1] [nM],IC50 [2] [nM],IC50 [3] [nM]
CC[C@H](C)[C@@H]1NC(=O)[C@@H]2CSSC[C@@H]3NC(=O)[C@H](C(C)C)NC(=O)[C@H](CC(C)C)NC(=O)[C@H](CC(N)=O)NC(=O)[C@@H]4CCCN4C(=O)[C@H](CCCNC(=N)N)NC(=O)[C@H](CSSC[C@H](NC(=O)[C@@H](N)CC(=O)O)C(=O)N[C@@H](CC(C)C)C(=O)NCC(=O)N[C@@H](Cc4ccccc4)C(=O)N[C@@H](CCSC)C(=O)N[C@@H](CCCNC(=N)N)C(=O)N[C@@H](CCCCN)C(=O)N2)NC(=O)[C@H](CSSC[C@@H](C(=O)N[C@@H](CCCCN)C(=O)N[C@@H](Cc2ccc(O)cc2)C(=O)N[C@H](C(=O)N[C@@H](Cc2ccccc2)C(=O)N[C@@H](Cc2c[nH]c4ccccc24)C(N)=O)C(C)C)NC(=O)[C@H](Cc2c[nH]c4ccccc24)NC(=O)[C@H](CCCCN)NC(=O)[C@H](Cc2c[nH]cn2)NC(=O)[C@H]([C@@H](C)O)NC(=O)[C@H](CCCNC(=N)N)NC(=O)[C@H](CO)NC3=O)NC(=O)[C@H](CCCCN)NC(=O)[C@H](CC(=O)O)NC(=O)[C@H](CC(N)=O)NC(=O)[C@H](CC(=O)O)NC(=O)[C@@H]2CCCN2C1=O,> 5000,10,2700
"CC[C@H](C)[C@@H]1NC(=O)[C@@H]2CSSC[C@@H]3NC(=O)[C@H](C(C)C)NC(=O)[C@H](CC(C)C)NC(=O)[C@H](CC(N)=O)NC(=O)[C@@H]4CCCN4C(=O)[C@H](CCCNC(=N)N)NC(=O)[C@H](CSSC[C@H](NC(=O)[C@@H](N)CC(=O)O)C(=O)N[C@@H](CCC(=O)O)C(=O)NCC(=O)N[C@@H](Cc4ccccc4)C(=O)N[C@@H](CCSC)C(=O)N[C@@H](CCCNC(=N)N)C(=O)N[C@@H](CCCCN)C(=O)N2)NC(=O)[C@H](CSSC[C@@H](C(=O)N[C@@H](CCCCN)C(=O)N[C@@H](Cc2ccc(O)cc2)C(=O)N[C@H](C(=O)N[C@@H](Cc2ccccc2)C(N)=O)C(C)C)NC(=O)[C@H](Cc2c[nH]c4ccccc24)NC(=O)[C@H](CCCCN)NC(=O)[C@H](Cc2cnc[nH]2)NC(=O)[C@H]([C@@H](C)O)NC(=O)[C@H](CCCNC(=N)N)NC(=O)[C@H](CO)NC3=O)NC(=O)[C@H](CCCCN)NC(=O)[C@H](CC(=O)O)NC(=O)[C@H](CC(N)=O)NC(=O)[C@H](CC(=O)O)NC(=O)[C@@H]2CCCN2C1=O (H-DCEGFMRKCIPDNDKCCRPNLVCSRTHKWCKYVF-NH2; disulfide 2-17, 9-23, 16-30)",> 5000,–,–
